The results in this text go back to ChEMBL document CHEMBL1136355, “Benzyl vinylogous amide substituted aryldihydropyridazinones and aryldimethylpyrazolones as potent and selective PDE3B inhibitors” (Bioorg Med Chem Lett, 2003).

In data set [1] the target is cGMP-inhibited 3',5'-cyclic phosphodiesterase 3A (Homo sapiens, UniProt Q14432). Nature of the data set: Inhibitory concentration required to inhibit human phosphodiesterase 3A expressed in Escherichia coli. The method in brief:
(§1)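 PDE3A and PDE3B made in E. coli BL21(DE3) pLysS after IPTG induction. Soluble extract ammonium sulfate-precipitated (50% saturation), dialysed, partially purified on DEAE Sepharose with a 70–250 mM NaCl gradient. IC50 is the mean of two or more experiments.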

For data set [2], the target named is cGMP-inhibited 3',5'-cyclic phosphodiesterase 3B (Homo sapiens, UniProt Q13370). Nature of the data set: Inhibitory concentration required to inhibit human phosphodiesterase 3B expressed in Escherichia coli. In short, it runs like this: as §1
Sequence of cGMP-inhibited 3',5'-cyclic phosphodiesterase 3B (Q13370 whole entry, canonical isoform): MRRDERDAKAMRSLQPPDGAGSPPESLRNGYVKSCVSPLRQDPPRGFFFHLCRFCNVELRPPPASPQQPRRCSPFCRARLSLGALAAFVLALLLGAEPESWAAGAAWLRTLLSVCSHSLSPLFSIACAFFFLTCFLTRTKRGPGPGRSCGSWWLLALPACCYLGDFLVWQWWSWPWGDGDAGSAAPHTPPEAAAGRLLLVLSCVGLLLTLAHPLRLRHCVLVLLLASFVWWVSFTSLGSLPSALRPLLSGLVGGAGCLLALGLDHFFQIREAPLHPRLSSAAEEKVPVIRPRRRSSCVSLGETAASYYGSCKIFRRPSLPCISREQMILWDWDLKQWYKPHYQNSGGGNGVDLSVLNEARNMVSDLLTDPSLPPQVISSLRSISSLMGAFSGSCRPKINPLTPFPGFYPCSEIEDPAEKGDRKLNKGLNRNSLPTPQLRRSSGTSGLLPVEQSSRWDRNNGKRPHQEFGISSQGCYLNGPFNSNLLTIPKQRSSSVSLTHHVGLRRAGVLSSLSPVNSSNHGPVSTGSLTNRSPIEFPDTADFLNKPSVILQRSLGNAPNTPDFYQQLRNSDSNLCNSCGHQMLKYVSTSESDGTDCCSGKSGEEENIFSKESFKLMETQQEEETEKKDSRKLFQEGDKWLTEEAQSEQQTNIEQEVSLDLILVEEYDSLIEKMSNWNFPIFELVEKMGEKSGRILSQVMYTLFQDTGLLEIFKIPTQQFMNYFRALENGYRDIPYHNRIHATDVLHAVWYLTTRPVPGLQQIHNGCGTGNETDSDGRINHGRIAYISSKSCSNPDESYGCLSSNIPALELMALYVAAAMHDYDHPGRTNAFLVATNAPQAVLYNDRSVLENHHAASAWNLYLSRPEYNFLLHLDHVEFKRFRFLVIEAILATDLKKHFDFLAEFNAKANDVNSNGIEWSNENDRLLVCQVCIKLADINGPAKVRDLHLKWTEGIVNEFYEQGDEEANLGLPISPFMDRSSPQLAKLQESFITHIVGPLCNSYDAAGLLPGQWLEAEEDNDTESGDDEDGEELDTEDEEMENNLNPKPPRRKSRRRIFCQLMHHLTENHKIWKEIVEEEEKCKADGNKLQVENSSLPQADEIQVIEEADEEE
The target in data set [3] is Phosphodiesterase 3 (Homo sapiens) (UniProt Q14432+Q13370). Briefly: Relative inhibition of Phosphodiesterase 3A and Phosphodiesterase 3B. It is filed as protein assay. The method in brief: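 PDE3A and PDE3B expressed in E. coli BL21 (DE3) pLysS after IPTG induction, ammonium sulfate precipitated, partially purified on DEAE Sepharose. Activity measured by [3H]cAMP SPA assay in 50 mM Tris pH 7.5, 8.3 mM MgCl2, 1.7 mM EGTA, 10 nM [3H]cAMP, room temperature, 2–15 min. IC50s on each isoform are means of two or more experiments.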

Data set [4] is described as follows: Oral bioavailability was determined in rat after oral administration at a concentration 1 mg/kg. It is filed as ADME, organism-based. The note with it: in vivo. In short, it runs like this: (§2)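 Rats dosed orally at 1.0 mg/kg. Blood levels were measured, and AUC was normalized and compared with iv exposure to give oral bioavailability.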
The subject of data set [5] is Rattus norvegicus. Nature of the data set: Maximal blood pressure decrease in rats at 0.1 mg/kg dose for 60 min. The class given is functional. In short, it runs like this:
(§3)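 Anesthetized rats given increasing intravenous doses (0.01–0.1 mg/kg). Mean arterial pressure recorded from 5 min to 60 min post-dose; decrease expressed as percentage.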

In data set [6] the test system is Rattus norvegicus. Nature of the data set: In vivo plasma glycerol increase in anesthetized rat at 1 mg/kg iv dose for 60 min. It is filed as functional. The note with it: 1 h. In short, it runs like this: (§4)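 Anesthetized rats given compound by intravenous infusion (1.0 mg/kg). Plasma glycerol increase over vehicle followed over a 90 min period, with a reading at 60 min taken as an index of lipolysis.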

Data set [7] concerns Rattus norvegicus. Nature of the data set: Increased metabolic rate in male rats for 8-h period after 10 mg/kg dose. It is filed as functional. In short, it runs like this: (§5)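 Male rats dosed orally at 1, 3 and 10 mg/kg. Metabolic rate monitored over 8 h post-dose and expressed as percentage increase in thermogenesis over the pre-dose rate.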
Data set [8] in a line: Half life in rat after intravenous administration at a concentration 0.5 mg/kg. The settings on record: in vivo. It is filed as ADME, organism-based. More on the design: dose 0.5 mg/kg, route intravenous. In short, it runs like this:
(§6)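 Rat pharmacokinetics after a 0.5 mg/kg intravenous dose; half-life and clearance derived from blood levels.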

The test system of data set [9] is Rattus norvegicus. Briefly: Area under curve was determined in rat after oral administration at a concentration 1 mg/kg. The arrangement: dose 1 mg/kg, route oral. It is filed as ADME, organism-based. The note with it: in vivo. The method in brief: as §2
Data set [10] can be described thus: Plasma clearance in rat after intravenous administration at a concentration 0.5 mg/kg. The class given is ADME, organism-based. The arrangement: dose 0.5 mg/kg, route intravenous. The method in brief: as §6
Data set [11] relates to Rattus norvegicus. Briefly: Maximal blood pressure decrease in rats at 0.02 mg/kg dose for 60 min. It is filed as functional. In short, it runs like this:
as §3

In data set [12] the test system is Rattus norvegicus. Nature of the data set: Increased metabolic rate in male rats for 8-h period after 3 mg/kg dose. It is filed as functional. In short, it runs like this:
as §5

Data set [13] relates to Rattus norvegicus. Nature of the data set: In vivo plasma glycerol increase in anesthetized rat at 1 mg/kg iv dose for 90 min. The class given is functional. The note with it: 1 h, in the assay text read “60 min” for “90 min”. The method in brief: as §4

Sequence of cGMP-inhibited 3',5'-cyclic phosphodiesterase 3A (Q14432 whole entry): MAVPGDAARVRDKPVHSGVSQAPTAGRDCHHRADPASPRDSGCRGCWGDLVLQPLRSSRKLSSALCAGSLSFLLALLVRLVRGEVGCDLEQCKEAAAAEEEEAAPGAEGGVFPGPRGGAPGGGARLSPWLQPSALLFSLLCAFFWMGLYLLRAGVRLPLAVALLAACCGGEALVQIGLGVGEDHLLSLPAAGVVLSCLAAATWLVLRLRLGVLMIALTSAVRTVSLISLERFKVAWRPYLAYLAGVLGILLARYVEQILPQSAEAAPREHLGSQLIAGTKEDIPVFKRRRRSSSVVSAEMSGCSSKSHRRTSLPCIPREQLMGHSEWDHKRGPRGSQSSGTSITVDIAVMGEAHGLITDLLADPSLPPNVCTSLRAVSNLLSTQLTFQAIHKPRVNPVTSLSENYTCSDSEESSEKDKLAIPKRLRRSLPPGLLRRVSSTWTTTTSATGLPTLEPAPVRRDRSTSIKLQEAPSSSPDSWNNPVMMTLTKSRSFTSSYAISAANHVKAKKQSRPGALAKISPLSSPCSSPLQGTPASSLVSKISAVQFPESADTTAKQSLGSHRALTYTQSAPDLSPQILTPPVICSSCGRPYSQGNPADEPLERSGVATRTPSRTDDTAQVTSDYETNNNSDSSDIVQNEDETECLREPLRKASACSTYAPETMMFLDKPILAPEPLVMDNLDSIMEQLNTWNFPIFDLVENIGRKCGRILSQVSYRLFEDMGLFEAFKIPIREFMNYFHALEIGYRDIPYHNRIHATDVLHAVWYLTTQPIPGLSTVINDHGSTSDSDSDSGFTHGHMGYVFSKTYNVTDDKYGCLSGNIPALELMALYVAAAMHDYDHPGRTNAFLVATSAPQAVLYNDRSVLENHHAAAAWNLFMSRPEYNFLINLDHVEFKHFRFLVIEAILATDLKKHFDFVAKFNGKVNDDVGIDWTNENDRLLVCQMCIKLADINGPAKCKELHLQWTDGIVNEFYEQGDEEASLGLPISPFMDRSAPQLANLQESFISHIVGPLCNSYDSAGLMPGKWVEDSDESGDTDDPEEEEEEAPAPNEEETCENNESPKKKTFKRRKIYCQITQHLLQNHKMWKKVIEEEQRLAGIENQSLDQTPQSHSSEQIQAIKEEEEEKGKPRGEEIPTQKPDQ

A word on the IC50: it is the concentration needed to halve the response being measured. A higher IC50 goes with a need for much substance. Consider `CC1(C)C(=O)NN=C1c1ccc(NC2=C(Cc3cccc(C#N)c3)C(=O)CCC2)cc1F`, for which the IC50 in data set [1] was 69 nM; in data set [2], 3.2 nM.
On to `CC1(C)C(=O)NN=C1c1ccc(NC2=C(Cc3ccccc3F)C(=O)CCC2)cc1F`, for which the figures for the IC50 in data set [1] and in data set [2] were 16 nM and 1.1 nM, respectively.
With `CC1CC(=O)NN=C1c1ccc(NC2=C(Cc3ccc([N+](=O)[O-])cc3)C(=O)CCC2)cc1` (stereo not drawn), the values for the IC50 in data set [1] and in data set [2] were 24 nM and 5.5 nM, respectively.
On to `CC1CC(=O)NN=C1c1ccc(NC2=C(Cc3ccccc3C(F)(F)F)C(=O)CCC2)cc1` (stereo not drawn), for which the IC50 worked out at 0.83 nM in data set [1] and 0.35 nM in data set [2].
As for `CC1CC(=O)NN=C1c1ccc(NC2=C(Cc3cccc([N+](=O)[O-])c3)C(=O)CCC2)cc1` (stereo not drawn), the results for the IC50 in data set [1] and in [2] were 3.1 nM and 0.94 nM, respectively.
Turning to `CC1CC(=O)NN=C1c1ccc(NC2=C(Cc3cccc(Br)c3)C(=O)CCC2)cc1` (stereo not drawn), the IC50 in [1] was found to be 0.94 nM; in data set [2], 0.3 nM.
As for `CC1CC(=O)NN=C1c1ccc(NC2=C(Cc3cccc(I)c3)C(=O)CCC2)cc1` (stereo not drawn), the IC50 in data set [1] stood at 0.33 nM; in data set [2] it was 0.11 nM.
On to `CC1(C)C(=O)NN=C1c1ccc(NC2=C(Cc3ccccc3)C(=O)CCC2)cc1`, for which the IC50 in [1] came out at 53 nM; in data set [2], 10 nM.
Consider `C[C@@H]1CC(=O)NN=C1c1ccc(NC(=O)c2ccccc2C(F)(F)F)cc1`, for which the IC50 in data set [1] is 15 nM; in [2], 5 nM.
As for `CC1(C)C(=O)NN=C1c1ccc(NC2=C(Cc3cccc([N+](=O)[O-])c3)C(=O)CCC2)cc1F`, the IC50 in data set [1] amounted to 150 nM; in [2] it was 4.5 nM. This molecule gave a Selectivity in data set [3] of 33.
Turning to `Cc1cc(NC2=C(Cc3cccc(C#N)c3)C(=O)CCC2)ccc1C1=NNC(=O)C1(C)C`, the results for the IC50 in data set [1] and in data set [2] were 130 nM and 10 nM, respectively.
Turning to `CC1(C)C(=O)NN=C1c1ccc(NC2=C(Cc3ccccc3)C(=O)CCC2)cc1F`, the IC50 was 20 nM in data set [1] and 2.5 nM in data set [2].
As to `CC1CC(=O)NN=C1c1ccc(NC2=C(Cc3cccc(F)c3)C(=O)CCC2)cc1` (stereo not drawn), the IC50 was 2.8 nM in data set [1] and 0.7 nM in data set [2].
`CC1CC(=O)NN=C1c1ccc(NC2=C(Cc3ccccc3)C(=O)CCC2)cc1F` (stereo not drawn): the half-maximal inhibitory concentration (IC50) was found to be 1.6 nM in data set [1] and 0.24 nM in data set [2].
As for `CCOC(=O)Nc1ccc(C2=NNC(=O)C[C@H]2C)cc1`, the IC50 in data set [1] turned out to be 24 nM; in data set [2], 8.5 nM.
For the molecule `CN(C(=O)CCCOc1ccc2[nH]c(=O)ccc2c1)C1CCCCC1` [CILOSTAMIDE], in data set [2], inhibition was half-maximal at 18 nM (IC50).
In the case of `CCc1cc(NC2=C(Cc3ccccc3)C(=O)CCC2)ccc1C1=NNC(=O)CC1C` (stereo not drawn), the half-maximal inhibitory concentration (IC50) in [1] was 101 nM; in [2] it was 21 nM.
On the same counts, the results for `Cc1cc(NC2=C(Cc3ccccc3)C(=O)CCC2)ccc1C1=NNC(=O)CC1C` (stereo not drawn) are 22 nM and 2.6 nM.
Usually bioavailability stands for the share of a dose that reaches the circulation, judged against a reference dose that is usually intravenous. Read a high bioavailability as much systemic uptake. In general, ED50 refers to the midpoint of the dose-response relation. Read a high ED50 as a need for a large dose. In general, half-life refers to the time in which the quantity being followed falls by half. A word on the AUC: it is concentration integrated over time. Usually clearance stands for a measure of how efficiently the substance is removed, as volume per time. The low end stands for inefficient removal, the high end for efficient removal. In turn, `C[C@@H]1CC(=O)NN=C1c1ccc(NC2=C(Cc3ccccc3)C(=O)CCC2)cc1` came in with a bioavailability in data set [4] of 61%. Further, the Max decrease in the data set with Rattus norvegicus [5] was determined as 40%; in the data set with Rattus norvegicus [11] it was 20%. The ED50 with Rattus norvegicus [6] and in the data set with Rattus norvegicus [13] was 0.6 mg/kg each time. The figures for the IC50 in data set [1] and in [2] were 1.3 nM and 0.19 nM, respectively. The Metabolic rate in the data set on Rattus norvegicus [7] was determined as 21%; in the data set with Rattus norvegicus [12] it was 14%. Further, in [8], the half-life was 1 h. The same molecule had an AUC in the data set with Rattus norvegicus [9] of 3.6 µM·h. In [10], the clearance turned out to be 6.8 mL/min/kg.
As to `CC(=O)Nc1ccc(C2=NNC(=O)C[C@H]2C)cc1`, the IC50 in data set [1] was 96 nM; in [2] it was 37 nM.
As for `CC1CC(=O)NN=C1c1ccc(/N=C2\CCCC(O)=C2Cc2ccccc2)c(F)c1` (stereo not drawn), the results for the IC50 in data set [1] and in [2] were 1.2 nM and 0.26 nM, respectively.
For the molecule `CC1(C)C(=O)NN=C1c1ccc(NC2=C(Cc3ccc(F)cc3)C(=O)CCC2)cc1F`, the IC50 worked out at 63 nM in data set [1] and 3.1 nM in [2].
As to `CC1(C)C(=O)NN=C1c1ccc(NC2=C(Cc3c(Cl)cccc3Cl)C(=O)CCC2)cc1F`, the IC50 in [1] worked out at 2.2 nM; in data set [2], 0.13 nM.
Take `Cc1cc(NC2=C(Cc3ccccc3)C(=O)CCC2)ccc1C1=NNC(=O)C1(C)C`: the IC50 in data set [1] was determined as 38 nM; in data set [2], 4.8 nM.
Take `CC1CC(=O)NN=C1c1ccc(NC2=C(Cc3ccccc3)C(=O)CCC2)cc1Cl` (stereo not drawn): the IC50 in [1] amounted to 46 nM; in [2], 4.8 nM.
Consider `CC1(C)C(=O)NN=C1c1ccc(/N=C2\CCCC(O)=C2Cc2cccc(C#N)c2)c(F)c1F`, for which the IC50 is 7.6 nM in [1] and 0.33 nM in data set [2]. For the same molecule, in [3], the Selectivity worked out at 23.
For `Cc1cc(C2=NNC(=O)CC2C)ccc1/N=C1\CCCC(O)=C1Cc1ccccc1` (stereo not drawn), the IC50 came to 3.7 nM in data set [1] and 0.61 nM in [2].
On to `CC1=C(Nc2ccc(C3=NNC(=O)C[C@H]3C)cc2)CCCC1=O`, for which the IC50 in [1] was found to be 44 nM; in [2] it was 8.8 nM.
Turning to `CC1CC(=O)NN=C1c1cc(F)c(NC2=C(Cc3ccccc3)C(=O)CCC2)cc1F` (stereo not drawn), the values for the IC50 in data set [1] and in [2] were 1.6 nM and 0.62 nM, respectively.
The corresponding values for `COc1ccc(CC2=C(Nc3ccc(C4=NNC(=O)CC4C)cc3)CCCC2=O)cc1` (stereo not drawn) are 2.3 nM and 0.7 nM.
For `CC1(C)C(=O)NN=C1c1ccc(NC2=C(Cc3cccc(F)c3)C(=O)CCC2)cc1F`, the values for the IC50 in data set [1] and in data set [2] were 43 nM and 5.6 nM, respectively.
With `CC1(C)C(=O)NN=C1c1ccc(NC2=C(Cc3ccccc3Cl)C(=O)CCC2)cc1Cl`, the results for the IC50 in data set [1] and in [2] were 77 nM and 6.3 nM, respectively.
The corresponding values for `CC1CC(=O)NN=C1c1ccc(NC(=O)OCc2ccccc2)cc1` (stereo not drawn) are 2.9 nM and 1 nM.
The corresponding values for `CC1(C)C(=O)NN=C1c1ccc(NC2=C(Cc3ccccc3Cl)C(=O)CCC2)cc1F` are 7.2 nM and 0.53 nM.
As to `COc1ccccc1CC1=C(Nc2ccc(C3=NNC(=O)CC3C)cc2)CCCC1=O` (stereo not drawn), the IC50 in data set [1] is 0.39 nM; in data set [2], 0.13 nM.
Turning to `CC1(C)C(=O)NN=C1c1ccc(NC2=C(Cc3cccc([N+](=O)[O-])c3)C(=O)CCC2)cc1Cl`, the IC50 in [1] is 550 nM; in data set [2], 30 nM.
